Inhibition and IC50 data for three compounds are collected here from ChEMBL document CHEMBL1144893, “Discovery of a potent and selective protein kinase CK2 inhibitor by high-throughput docking” (J Med Chem, 2003).

In test [1] the target is T1, Casein kinase II (Homo sapiens) (UniProt P67870+P68400+P19784). The test can be described thus: Inhibition of Casein kinase 2 at 10 uM. It is filed as protein-complex assay.
For test [2], the target named is Vascular endothelial growth factor receptor 1 (Homo sapiens) (UniProt P17948). Kind of test: Inhibition of Protein kinase Flt-1 at 10 uM. A digest of the protocol:
(§1)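 Filter-binding assay with recombinant GST-fused kinase domains expressed in baculovirus and purified over glutathione sepharose. [33P]-ATP was the phosphate donor and polyGluTyr (4:1) the acceptor. ATP was near Km: KDR, Flt-1, FGFR-1, Tek 8.0 μM; PDGFR-β, c-Kit, c-Met 1.0 μM; c-abl 5 μM; Her-1, Her-2 2.0 μM; c-Src 20 μM; IGF-1R 30 μM.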

Test [3] has as its target RAF proto-oncogene serine/threonine-protein kinase (Homo sapiens) (UniProt P04049). As to conditions: 10 uM.
Test [4] has as its target Angiopoietin-1 receptor (Homo sapiens) (UniProt Q02763). The test can be described thus: Inhibition of Protein kinase TEK at 10 uM. In a few lines:
as §1

In test [5] the target is Serine/threonine-protein kinase AKT (Homo sapiens) (UniProt P31751+Q9Y243+P31749). The test can be described thus: Inhibition of Protein kinase B at 10 uM. It is filed as protein assay.
Test [6] addresses Platelet-derived growth factor receptor beta (Homo sapiens) (UniProt P09619). The test can be described thus: Inhibition of Platelet derived growth factor receptor beta at 10 uM. A digest of the protocol: as §1
The target in test [7] is Insulin receptor (Homo sapiens) (UniProt P06213). Kind of test: Inhibition of Insulin receptor at 10 uM.
In test [8] the target is cAMP-dependent protein kinase (PKA) (Homo sapiens) (UniProt P22694+P17612+P22612). The test can be described thus: Inhibition of Protein kinase A at 10 uM. Format: protein assay. In a few lines: (§2)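 Run under conditions optimized for each kinase, with ATP near the enzyme's Km: CDK1 7.5 μM, PKA 50 μM.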
Test [9] concerns the target Tyrosine-protein kinase ABL1 (Homo sapiens) (UniProt P00519). Kind of test: Inhibition of c-Abl tyrosine kinase at 10 uM. In a few lines:
as §1

Test [10] deals with Insulin-like growth factor 1 receptor (Homo sapiens) (UniProt P08069). The test can be described thus: Inhibition of Type 1 insulin like growth factor receptor at 10 uM. A digest of the protocol: as §1
For test [11], the target named is 3-phosphoinositide-dependent protein kinase 1 (Homo sapiens) (UniProt O15530). Kind of test: Inhibition of Phosphatidylinositol-trisphosphate-dependent kinase 1 at 10 uM.
For test [12], the target named is Receptor-type tyrosine-protein kinase FLT3 (Homo sapiens) (UniProt P36888). The test can be described thus: Inhibition of Protein kinase Flt-3 at 10 uM.
Test [13] deals with Fibroblast growth factor receptor 1 (Homo sapiens) (UniProt P11362). Kind of test: Inhibition of Protein kinase fibroblast growth factor receptor 1 at 10 uM. In a few lines: as §1
Test [14] concerns the target Cyclin-dependent kinase 1 (Homo sapiens) (UniProt P06493). Kind of test: Inhibition of Cyclin dependent kinase 1 at 10 uM. A digest of the protocol:
as §2

Test [15] deals with Hepatocyte growth factor receptor (Homo sapiens) (UniProt P08581). Kind of test: Inhibition of Protein kinase Met at 10 uM. A digest of the protocol:
as §1

For test [16], the target named is Proto-oncogene tyrosine-protein kinase Src (Homo sapiens) (UniProt P12931). The test can be described thus: Inhibition of Protein kinase Src at 10 uM. In a few lines:
as §1

The target of test [17] is Vascular endothelial growth factor receptor 2 (Homo sapiens) (UniProt P35968). Kind of test: Inhibition of Kinase insert domain receptor (VEGFR2) at 10 uM. In a few lines:
as §1

Test [18] addresses Receptor tyrosine-protein kinase erbB-2 (Homo sapiens) (UniProt P04626). The test can be described thus: Inhibition of protein kinase HER-2 at 10 uM. A digest of the protocol:
as §1

The target in test [19] is Vascular endothelial growth factor receptor 3 (Homo sapiens) (UniProt P35916). As to conditions: 10 uM.
Test [20] concerns the target Epidermal growth factor receptor (Homo sapiens) (UniProt P00533). The test can be described thus: Inhibition of protein kinase HER-1 at 10 uM. In a few lines: as §1
In test [21] the target is T1, Casein kinase II (Homo sapiens).
The target of test [22] is Mast/stem cell growth factor receptor Kit (Homo sapiens) (UniProt P10721). Kind of test: Inhibition of Protein kinase Kit at 10 uM. In a few lines:
as §1

Sequence of Proto-oncogene tyrosine-protein kinase Src (Homo sapiens) (P12931 2-536 limits assumed): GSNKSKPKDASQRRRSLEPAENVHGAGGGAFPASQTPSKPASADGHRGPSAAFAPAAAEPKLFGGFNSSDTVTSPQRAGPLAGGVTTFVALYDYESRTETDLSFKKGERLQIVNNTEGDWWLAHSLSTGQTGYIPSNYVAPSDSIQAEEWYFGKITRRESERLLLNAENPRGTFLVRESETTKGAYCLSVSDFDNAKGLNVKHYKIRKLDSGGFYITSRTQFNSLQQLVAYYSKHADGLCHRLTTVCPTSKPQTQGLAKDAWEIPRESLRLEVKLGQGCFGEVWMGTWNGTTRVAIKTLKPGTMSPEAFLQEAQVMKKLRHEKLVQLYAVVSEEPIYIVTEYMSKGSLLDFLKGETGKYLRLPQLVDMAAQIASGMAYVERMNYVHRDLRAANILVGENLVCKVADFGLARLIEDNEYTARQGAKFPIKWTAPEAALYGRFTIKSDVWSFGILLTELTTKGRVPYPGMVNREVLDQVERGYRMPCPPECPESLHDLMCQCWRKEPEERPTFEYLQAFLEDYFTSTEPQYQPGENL
Sequence of Insulin receptor (Homo sapiens) (P06213 28-758 limits assumed): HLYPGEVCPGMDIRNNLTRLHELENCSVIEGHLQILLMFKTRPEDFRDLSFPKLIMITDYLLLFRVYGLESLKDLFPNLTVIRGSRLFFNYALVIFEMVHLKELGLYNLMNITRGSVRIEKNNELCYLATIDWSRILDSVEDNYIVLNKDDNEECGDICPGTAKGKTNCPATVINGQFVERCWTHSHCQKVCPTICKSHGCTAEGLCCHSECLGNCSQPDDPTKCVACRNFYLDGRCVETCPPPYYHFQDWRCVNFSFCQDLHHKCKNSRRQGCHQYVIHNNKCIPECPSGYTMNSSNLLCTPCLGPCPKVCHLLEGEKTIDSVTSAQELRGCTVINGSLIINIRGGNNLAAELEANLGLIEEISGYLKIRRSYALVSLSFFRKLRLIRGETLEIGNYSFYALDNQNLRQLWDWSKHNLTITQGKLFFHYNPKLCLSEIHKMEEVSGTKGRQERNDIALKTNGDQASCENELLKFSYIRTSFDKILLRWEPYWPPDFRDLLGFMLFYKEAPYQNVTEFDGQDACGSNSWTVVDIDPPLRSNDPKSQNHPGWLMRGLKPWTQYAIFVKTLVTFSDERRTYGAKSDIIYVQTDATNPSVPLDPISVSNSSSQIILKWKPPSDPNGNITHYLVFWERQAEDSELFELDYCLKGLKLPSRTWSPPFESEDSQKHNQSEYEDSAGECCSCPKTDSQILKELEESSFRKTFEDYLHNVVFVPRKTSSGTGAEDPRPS
Sequence of Insulin receptor (Homo sapiens) (P06213 763-1382 limits assumed): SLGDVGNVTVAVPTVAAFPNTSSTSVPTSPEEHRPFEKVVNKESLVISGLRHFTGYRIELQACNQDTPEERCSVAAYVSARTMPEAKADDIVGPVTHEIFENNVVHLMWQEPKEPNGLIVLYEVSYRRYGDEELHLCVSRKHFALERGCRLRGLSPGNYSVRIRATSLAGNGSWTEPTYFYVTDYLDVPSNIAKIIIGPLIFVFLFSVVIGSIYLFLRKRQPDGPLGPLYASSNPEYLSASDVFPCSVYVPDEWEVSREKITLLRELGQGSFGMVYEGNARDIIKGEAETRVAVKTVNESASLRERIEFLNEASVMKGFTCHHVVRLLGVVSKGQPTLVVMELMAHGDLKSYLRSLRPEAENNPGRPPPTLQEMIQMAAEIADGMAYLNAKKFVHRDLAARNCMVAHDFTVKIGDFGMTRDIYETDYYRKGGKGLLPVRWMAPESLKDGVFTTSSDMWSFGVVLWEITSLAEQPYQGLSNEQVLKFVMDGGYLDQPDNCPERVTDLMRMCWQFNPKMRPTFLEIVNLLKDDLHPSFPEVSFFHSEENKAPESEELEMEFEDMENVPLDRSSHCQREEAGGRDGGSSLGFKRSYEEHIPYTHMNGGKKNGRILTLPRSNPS
Sequence of Serine/threonine-protein kinase AKT (Homo sapiens) (P31749 whole entry, looked up): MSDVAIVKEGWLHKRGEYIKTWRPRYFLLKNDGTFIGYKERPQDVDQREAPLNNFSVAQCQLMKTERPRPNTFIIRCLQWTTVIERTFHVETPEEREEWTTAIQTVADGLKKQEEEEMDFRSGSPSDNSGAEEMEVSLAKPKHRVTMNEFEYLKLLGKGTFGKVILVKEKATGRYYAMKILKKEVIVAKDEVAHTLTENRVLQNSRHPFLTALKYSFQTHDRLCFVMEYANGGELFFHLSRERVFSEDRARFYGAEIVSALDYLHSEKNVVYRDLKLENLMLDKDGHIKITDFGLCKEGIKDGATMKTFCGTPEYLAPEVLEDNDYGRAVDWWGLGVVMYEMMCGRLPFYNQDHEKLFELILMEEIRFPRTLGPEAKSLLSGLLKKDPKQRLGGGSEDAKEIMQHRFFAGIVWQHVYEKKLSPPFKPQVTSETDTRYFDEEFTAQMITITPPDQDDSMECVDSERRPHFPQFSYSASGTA
Sequence of Serine/threonine-protein kinase AKT (Homo sapiens) (P31751 whole entry, looked up): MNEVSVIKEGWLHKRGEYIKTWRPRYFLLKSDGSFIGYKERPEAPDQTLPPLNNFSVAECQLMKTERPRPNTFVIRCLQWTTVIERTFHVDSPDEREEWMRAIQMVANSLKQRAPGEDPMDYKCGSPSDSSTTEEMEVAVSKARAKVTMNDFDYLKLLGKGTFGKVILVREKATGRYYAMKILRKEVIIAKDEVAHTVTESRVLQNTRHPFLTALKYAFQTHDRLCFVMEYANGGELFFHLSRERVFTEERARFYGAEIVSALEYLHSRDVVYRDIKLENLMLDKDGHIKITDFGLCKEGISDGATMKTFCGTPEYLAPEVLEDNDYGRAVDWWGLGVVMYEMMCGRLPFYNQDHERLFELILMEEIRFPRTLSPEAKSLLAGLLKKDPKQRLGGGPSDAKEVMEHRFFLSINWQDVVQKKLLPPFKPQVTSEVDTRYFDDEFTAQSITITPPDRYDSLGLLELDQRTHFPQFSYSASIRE
Sequence of Serine/threonine-protein kinase AKT (Homo sapiens) (Q9Y243 whole entry, looked up): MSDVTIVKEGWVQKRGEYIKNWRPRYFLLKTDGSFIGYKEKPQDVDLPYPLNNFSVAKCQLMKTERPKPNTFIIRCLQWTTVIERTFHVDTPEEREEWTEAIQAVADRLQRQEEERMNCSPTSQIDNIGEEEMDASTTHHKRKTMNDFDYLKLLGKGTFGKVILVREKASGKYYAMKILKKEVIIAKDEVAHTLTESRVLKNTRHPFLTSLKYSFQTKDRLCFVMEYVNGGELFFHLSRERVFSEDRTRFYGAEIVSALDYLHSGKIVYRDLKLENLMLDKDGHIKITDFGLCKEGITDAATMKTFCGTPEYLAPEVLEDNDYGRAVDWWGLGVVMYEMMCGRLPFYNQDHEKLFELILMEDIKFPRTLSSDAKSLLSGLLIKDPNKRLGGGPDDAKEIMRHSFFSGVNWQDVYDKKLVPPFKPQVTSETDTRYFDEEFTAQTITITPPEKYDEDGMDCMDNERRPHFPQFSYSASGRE
Sequence of Fibroblast growth factor receptor 1 (Homo sapiens) (P11362 22-822 limits assumed): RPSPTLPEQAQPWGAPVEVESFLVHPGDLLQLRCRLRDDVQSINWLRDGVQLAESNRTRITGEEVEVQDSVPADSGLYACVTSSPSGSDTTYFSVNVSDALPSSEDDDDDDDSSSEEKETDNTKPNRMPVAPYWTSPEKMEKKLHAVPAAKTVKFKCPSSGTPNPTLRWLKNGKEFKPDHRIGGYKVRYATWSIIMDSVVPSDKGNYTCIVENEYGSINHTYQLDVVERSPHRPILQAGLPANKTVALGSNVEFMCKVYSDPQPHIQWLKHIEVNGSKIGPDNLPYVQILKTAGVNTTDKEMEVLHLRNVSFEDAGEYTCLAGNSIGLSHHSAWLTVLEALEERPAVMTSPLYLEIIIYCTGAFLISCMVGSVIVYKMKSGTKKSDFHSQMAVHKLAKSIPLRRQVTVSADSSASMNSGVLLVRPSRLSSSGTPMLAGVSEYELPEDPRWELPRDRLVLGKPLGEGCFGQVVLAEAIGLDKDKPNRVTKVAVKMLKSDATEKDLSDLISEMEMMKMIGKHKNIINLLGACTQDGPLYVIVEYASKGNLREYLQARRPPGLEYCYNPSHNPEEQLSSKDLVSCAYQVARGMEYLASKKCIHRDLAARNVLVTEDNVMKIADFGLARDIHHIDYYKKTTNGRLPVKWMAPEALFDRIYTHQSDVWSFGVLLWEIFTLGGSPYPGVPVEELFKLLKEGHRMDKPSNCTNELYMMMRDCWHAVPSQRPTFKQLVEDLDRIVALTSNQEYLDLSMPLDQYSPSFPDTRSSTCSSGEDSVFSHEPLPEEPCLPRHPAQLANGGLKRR
Sequence of Cyclin-dependent kinase 1 (Homo sapiens) (P06493 whole entry, looked up): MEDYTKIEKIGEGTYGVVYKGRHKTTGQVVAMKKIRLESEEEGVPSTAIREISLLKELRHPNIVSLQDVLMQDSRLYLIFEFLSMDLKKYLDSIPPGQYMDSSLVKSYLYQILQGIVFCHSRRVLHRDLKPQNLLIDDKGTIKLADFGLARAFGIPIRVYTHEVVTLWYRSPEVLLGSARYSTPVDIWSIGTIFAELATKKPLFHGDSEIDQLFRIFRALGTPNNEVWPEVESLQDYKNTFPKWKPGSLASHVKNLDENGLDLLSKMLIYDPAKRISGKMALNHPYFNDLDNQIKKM
Sequence of 3-phosphoinositide-dependent protein kinase 1 (Homo sapiens) (O15530 whole entry): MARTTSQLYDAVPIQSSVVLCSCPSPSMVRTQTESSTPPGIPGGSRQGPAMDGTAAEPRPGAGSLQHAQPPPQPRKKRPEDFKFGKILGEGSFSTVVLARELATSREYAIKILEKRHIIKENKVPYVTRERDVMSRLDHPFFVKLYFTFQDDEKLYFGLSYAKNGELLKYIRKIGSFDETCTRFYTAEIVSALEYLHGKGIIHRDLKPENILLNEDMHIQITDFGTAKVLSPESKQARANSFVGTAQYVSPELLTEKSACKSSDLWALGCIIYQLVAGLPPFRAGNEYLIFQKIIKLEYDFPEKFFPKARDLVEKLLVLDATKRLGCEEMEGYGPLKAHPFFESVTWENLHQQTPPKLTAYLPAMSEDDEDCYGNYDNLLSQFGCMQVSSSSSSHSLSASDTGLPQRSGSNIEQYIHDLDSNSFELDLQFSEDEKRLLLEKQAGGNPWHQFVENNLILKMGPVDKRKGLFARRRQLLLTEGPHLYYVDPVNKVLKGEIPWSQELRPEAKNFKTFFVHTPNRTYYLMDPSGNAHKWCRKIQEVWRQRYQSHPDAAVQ

`OCCc1c2ccccc2n2c1nc(O)c1ccccc12`: in [1], the inhibition (commonly the relative decrease from the control value, in per cent) was found to be 48%.

`Cc1c2ccccc2n2c1nc(O)c1ccccc12` yielded an inhibition in [1] of 12%.

As to `O=C(O)Cc1c2ccccc2n2c1[nH]c(=O)c1ccccc12`, the inhibition in test [2] is 21%; in [3], 30%; in [4], 36%; in [5], 30%; in test [6] it was 11%; in test [7], 23%. Moreover, the inhibition in [8] worked out at 51%; in test [9], 25%; in [10], 44%; in [11] it was 9%; in test [12], 41%; in test [13], 32%. Besides, the inhibition came out at 51% in test [14]; 40% in test [15]; 0% in test [16]; 54% in test [17]; 29% in test [18]; 30% in [19]. For the same compound, the inhibition in [20] amounted to 12%; in test [1], 97%; in test [22], 31%. Moreover, in test [21], half-maximal inhibition (IC50) was put at 80 nM.
